The values that follow come from ChEMBL document CHEMBL1129403, “Analogs of 3-hydroxy-1H-1-benzazepine-2,5-dione: structure-activity relationship at N-methyl-D-aspartate receptor glycine sites” (J Med Chem, 1996).

The target of test [1] is T1, Glutamate receptor ionotropic, AMPA (Rattus norvegicus) (UniProt P19491+P19492+P19493+P19490). The test is described as follows: Inhibition of AMPA(glutamate) preferring non-NMDA receptors was measured in cultured rat cortical neurons. Number of cells examined are 3.
Test [2] deals with T2, Glutamate NMDA receptor (Rattus norvegicus) (UniProt P35439+Q00959+Q00960+Q00961+Q62645+Q8VHN2+Q9R1M7). The test is described as follows: Inhibition of NMDA(glycine) receptors was measured in oocytes expressing cloned rat brain receptor subunits (NR1a/2C). Number of cells examined are 3. In kind it is functional, cell-based. The following applies: Oocyte.
Test [3] concerns the target T1, Glutamate receptor ionotropic, AMPA (Rattus norvegicus). In words: Inhibition of AMPA(glutamate) preferring non-NMDA receptors was measured in oocytes expressing rat brain poly(A)+ RNA. Number of cells examined are 4. As to conditions: Oocyte. In kind it is functional, cell-based. The method in brief:
(§1)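 Oocytes injected with rat cerebral cortex poly(A)+ RNA, two-electrode voltage clamp. Currents elicited by 10 µM AMPA. Kb derived from partial concentration-inhibition curves by generalized Cheng-Prusoff, using AMPA EC50 5.89 µM and slope 1.96.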

Test [4] can be described thus: Ratio of binding affinities of NMDA / AMPA. The method in brief: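 Steady-state selectivity index: Kb AMPA divided by Kb NMDA, with both Kb values taken from oocyte recordings.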
The target of test [5] is Glutamate NMDA receptor. The test is described as follows: Inhibition of [3H]5,7-dichlorokynurenic acid(DCKA) binding to N-methyl-d-aspartate receptors(NMDA) of rat brain cortical membranes. The class given is cell membranes, Membrane. The procedure, abridged:
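[³H]DCKA (15-20 nM) incubated with well-washed rat cortical membranes and nine concentrations (up to 100 µM) in 50 mM HEPES-KOH, pH 7.5, for 30 min on ice. Reaction stopped by filtration and filter-bound radioactivity counted by liquid scintillation. IC50 taken from a sigmoidal fit.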

The target of test [6] is Glutamate NMDA receptor. The test is described as follows: Compound was tested for inhibition of [3H]MK-801 binding to N-methyl-d-aspartate receptors(NMDA) of rat brain cortical membranes. The class given is cell membranes, Membrane. The method in brief:
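[³H]MK801 displacement in rat brain cortical membranes, run by a previously described method. Compounds with IC50 < 300 µM were counted as potential NMDA antagonists.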

In test [7] the target is T2, Glutamate NMDA receptor (Rattus norvegicus). The test is described as follows: Inhibition of NMDA(glycine) receptors was measured in oocytes expressing cloned rat brain receptor subunits (NR1a/2C). Number of cells examined are 4. As to conditions: Oocyte. In kind it is functional, cell-based.
The target of test [8] is AMPA receptor (Rattus norvegicus). In words: Inhibition of AMPA(glutamate) preferring non-NMDA receptors was measured in oocytes expressing rat brain poly(A)+ RNA. Number of cells examined are 6. The following applies: Oocyte.
A further test concerns Mus musculus. In words: In vivo potency in mouse maximum electroshock-inducedseizure after i.v. administration. The class given is functional. As to conditions: iv.
Test [9] concerns the target T1, Glutamate receptor ionotropic, AMPA (Rattus norvegicus). In words: Inhibition of AMPA(glutamate) preferring non-NMDA receptors was measured in oocytes expressing rat brain poly(A)+ RNA. Number of cells examined are 3. In kind it is functional, cell-based. The following applies: Oocyte. The procedure, abridged: as §1
For test [10] the target is unchanged. In words: Inhibition of AMPA(glutamate) preferring non-NMDA receptors was measured in cultured rat cortical neurons. Number of cells examined are 2.
The target of test [11] is T2, Glutamate NMDA receptor (Rattus norvegicus). In words: Inhibition of NMDA(glycine) receptors was measured in oocytes expressing cloned rat brain receptor subunits (NR1a/2C). Number of cells examined are 2. The class given is functional, cell-based. The following applies: Oocyte.
The target of test [12] is T1, Glutamate receptor ionotropic, AMPA (Rattus norvegicus). In words: Inhibition of AMPA(glutamate) preferring non-NMDA receptors was measured in cultured rat cortical neurons. Number of cells examined are 8.
Test [13] has the same target. In words: Inhibition of AMPA(glutamate) preferring non-NMDA receptors was measured in oocytes expressing rat brain poly(A)+ RNA. Number of cells examined are 5. The class given is functional, cell-based. As to conditions: Oocyte. The method in brief: as §1
Test [14] deals with T2, Glutamate NMDA receptor (Rattus norvegicus). The test is described as follows: Inhibition of NMDA(glycine) receptors was measured in oocytes expressing cloned rat brain receptor subunits (NR1a/2C). Number of cells examined are 7. In kind it is functional, cell-based. The following applies: Oocyte.

One may read the IC50 as the concentration that inhibits the measured activity by half. Lower therefore signals greater potency. In general, ED50 refers to the midpoint of the dose-response relation. A low value points to greater potency.

Molecules are shown by their SMILES. Several values for one entry are separate records, joined by “and”; a condition that tells them apart may be missing. Identical values can stand only once.

Consider `Cc1ccc2c(O)cc(=O)c(=O)[nH]c2c1`, for which the Kb in test [1] was 6.4 µM; in [2], 0.25 µM and 0.47 µM; in [3], 9.9 µM. Also, the Ratio in test [4] amounted to 40. At Glutamate NMDA receptor [5], this molecule had an IC50 of 0.13 µM.
On to `O=c1cc(O)c2cc([N+](=O)[O-])ccc2[nH]c1=O`, for which the IC50 at Glutamate NMDA receptor [5] turned out to be 12 µM. This counts as double-digit micromolar.
For `[N-]=[N+]=Nc1ccc2[nH]c(=O)c(=O)cc(O)c2c1`, the IC50 on Glutamate NMDA receptor [6] is > 300 µM.
`Cc1cc(C)c2[nH]c(=O)c(O)cc(=O)c2c1`: the IC50 at Glutamate NMDA receptor [6] is > 300 µM.
Turning to `Cc1ccc(C)c2c(O)cc(=O)c(=O)[nH]c12`, the IC50 at Glutamate NMDA receptor [6] was > 300 µM.
Take `O=c1cc(O)c2ccc(Br)cc2[nH]c1=O`: the results for the Kb in test [7] and in test [8] were 0.026 µM and 2.7 µM, respectively. Moreover, the Ratio in [4] turned out to be 100. This molecule yielded an IC50 at Glutamate NMDA receptor [5] of 0.079 µM.
Take `Cc1cc(C)c2c(O)cc(=O)c(=O)[nH]c2c1`: the ED50 in the test with Mus musculus was 3.9 mg/kg. This molecule also had an IC50 at Glutamate NMDA receptor [5] of 0.3 µM.
Turning to `O=c1cc(O)c2ccccc2[nH]c1=O`, the Kb came out at 42 µM in test [9], 1.3 µM in [7] and 65 µM in test [10]. Besides, the Ratio in [4] was 32. At Glutamate NMDA receptor [5], this molecule yielded an IC50 of 0.83 µM.
Regarding `Cc1ccc2[nH]c(=O)c(O)cc(=O)c2c1C`, the IC50 on Glutamate NMDA receptor [6] is > 300 µM.
Consider `O=c1cc(O)c2cc(Br)ccc2[nH]c1=O`, for which, at Glutamate NMDA receptor [6], the IC50 was > 300 µM.
For the molecule `O=c1cc(O)c(=O)c2ccccc2[nH]1`, the IC50 on Glutamate NMDA receptor [5] was > 100 µM. Further, the Kb in [11] is > 55 µM.
As to `Cc1c[nH]c(=O)c(O)cc1=O`, the IC50 at Glutamate NMDA receptor [6] is > 300 µM.
`Cc1cc2[nH]c(=O)c(O)cc(=O)c2cc1C` had an ED50 with Mus musculus of 6.3 mg/kg. Further, the Kb in test [7] amounted to 0.086 µM; in [3], 3.8 µM. Also, the Ratio in [4] turned out to be 44. On Glutamate NMDA receptor [5], this molecule had an IC50 of 0.24 µM.
For the molecule `CC(=O)Nc1ccc2[nH]c(=O)c(O)cc(=O)c2c1`, the IC50 at Glutamate NMDA receptor [5] was > 100 µM.
As for `Cc1cc2[nH]c(=O)c(O)cc(=O)c2c(C)c1[N+](=O)[O-]`, at Glutamate NMDA receptor [5], the IC50 was found to be 2.2 µM.
As for `Cc1cccc2c(O)cc(=O)c(=O)[nH]c12`, the IC50 at Glutamate NMDA receptor [6] is > 300 µM.
Take `O=c1ccc(=O)c2ccccc2[nH]1`: the IC50 at Glutamate NMDA receptor [6] is > 300 µM.
In turn, `Cc1cccc2[nH]c(=O)c(O)cc(=O)c12` showed an IC50 on Glutamate NMDA receptor [5] of 13 µM.
In the case of `O=c1cc(O)c2ccc(F)cc2[nH]c1=O`, the values for the Kb in test [2] and in test [3] were 0.21 µM and 5.3 µM, respectively. Besides, in [4], the Ratio is 25. At Glutamate NMDA receptor [5], this molecule registered an IC50 of 0.49 µM.
For the molecule `O=Nc1c(O)c2ccccc2[nH]c(=O)c1=O`, at Glutamate NMDA receptor [6], the IC50 was > 300 µM.
Take `O=C(Nc1ccc2[nH]c(=O)c(=O)cc(O)c2c1)C(F)(F)F`: the IC50 on Glutamate NMDA receptor [6] is > 300 µM.
Consider `O=c1cc(O)c2ccc(Cl)cc2[nH]c1=O`, for which, in the test on Mus musculus, the ED50 was determined as 13 mg/kg. Further, the Kb was 10 µM in test [12], 2 µM in test [13] and 0.026 µM in test [14]. For the same molecule, in test [4], the Ratio worked out at 77. The IC50 at Glutamate NMDA receptor [5] is 0.013 µM.
For `CCc1ccc2c(O)cc(=O)c(=O)[nH]c2c1`, the IC50 at Glutamate NMDA receptor [5] worked out at 5.1 µM. That is a single-digit micromolar value.
